ChEMBL document CHEMBL3774376, “Synthesis, and anticonvulsant activity of new amides derived from 3-methyl- or 3-ethyl-3-methyl-2,5-dioxo-pyrrolidin-1-yl-acetic acids” (Bioorg Med Chem, 2016)
The source made the active and inactive calls. No cut-off for these calls is given here.

Columns and labels:
Mus musculus [1] = test: Neurotoxicity in CD1 albino mouse assessed as acute motor impairment at 300 mg/kg, ip measured after 0.5 hrs by rotarod test; format: toxicity, organism-based; details: in vivo
Method in brief: (§1)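 Male CD-1 mice given 30, 100 or 300 mg/kg ip in 0.5% methylcellulose, tested at 0.5 and 4 h. Motor impairment was scored as failure to keep balance for at least 1 min on a rod rotating at 10 rpm. Minimum dose causing impairment reported.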

Mus musculus [2] = test: Neurotoxicity in CD1 albino mouse assessed as acute motor impairment at 300 mg/kg, ip after 4 hrs by rotarod test; format: toxicity, organism-based; details: in vivo; method in brief: as §1
Mus musculus [3] = test: Anticonvulsant activity in ip dosed CD1 albino mouse assessed as time to peak effect; format: functional
Method in brief: (§2)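 Quantitation in male CD-1 mice dosed ip at the previously estimated time of peak effect. Seizures were induced by MES or by sc pentylenetetrazole 85 mg/kg; rotarod at 10 rpm assessed motor impairment. Groups of six, at least three doses giving 10-90% effect.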

Mus musculus [4] = test: Anticonvulsant activity in ip dosed CD1 albino mouse assessed as protection against subcutaneous pentylenetetrazole-induced seizures; format: functional; method in brief: as §2
[5] = Neurotoxicity in ip dosed CD1 albino mouse assessed as acute motor impairment by rotarod test; format: toxicity, organism-based; details: in vivo; method in brief: as §2
Mus musculus [6] = organism: Mus musculus; test: Protection index, ratio of TD50 for CD1 albino mouse to ED50 for protection against maximal electroshock-induced seizures in CD1 albino mouse; method in brief: as §2
Mus musculus [7] = test: Protection index, ratio of TD50 for CD1 albino mouse to ED50 for protection against subcutaneous pentylenetetrazole-induced seizures in CD1 albino mouse; method in brief: as §2
Mus musculus [8] = test: Antinociceptive activity in CD1 albino mouse assessed as reduction of formalin-induced licking response in neurogenic phase at 82.74 mg/kg, ip preincubated for 30 mins measured after 5 mins; format: functional; parameters: scale not given: the % may be the effect or the level left
Mus musculus [9] = test: Antinociceptive activity in CD1 albino mouse assessed as reduction of formalin-induced licking response in inflammatory phase at 82.74 mg/kg, ip preincubated for 30 mins measured after 15 to 20 mins; format: functional; parameters: scale not given: the % may be the effect or the level left
Mus musculus [10] = test: Antinociceptive activity in CD1 albino mouse assessed as reduction of formalin-induced licking response in inflammatory phase at 82.74 mg/kg, ip preincubated for 30 mins measured after 20 to 25 mins; format: functional; parameters: scale not given: the % may be the effect or the level left
Mus musculus [11] = test: Antinociceptive activity in CD1 albino mouse assessed as reduction of formalin-induced licking response in inflammatory phase at 82.74 mg/kg, ip preincubated for 30 mins measured after 25 to 30 mins; format: functional; parameters: scale not given: the % may be the effect or the level left
Mus musculus [12] = test: Local anesthetic activity in CD1 albino mouse assessed prolongation of time reaction at 2 % concentration after 20 secs by tail immersion test relative to vehicle control; format: functional
Method in brief: (§3)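 Compound at 1 or 2% in 0.5% methylcellulose, injected sc (0.2 ml) about 1 cm from the tail root of male CD-1 mice. After 15 min, the distal 3 cm of the tail was immersed in 50 ± 0.5 °C water and withdrawal time measured, cut off at 20 s. n=8; mean ± SEM; % prolongation relative to vehicle.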

Rattus norvegicus = organism: Rattus norvegicus; test: Displacement of [3H]BTX from voltage-sensitive Na+ channel site 2 in rat cerebral cortex synaptoneurosomes at 100 uM after 60 mins by liquid scintillation spectroscopic analysis; format: tissue-based
Method in brief: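 Cerebral cortex synaptoneurosomes from rat, tested at 100 µM for inhibition of specific [3H]BTX binding to the voltage-sensitive Na+ channel site 2. Reported as % inhibition of control specific binding; run commercially.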

Mus musculus [13] = test: Anticonvulsant activity in ip dosed CD1 albino mouse assessed as protection against maximal electroshock-induced seizures; format: functional
Mus musculus [14] = test: Anticonvulsant activity in CD1 albino mouse assessed as protection against maximal electroshock-induced seizures at 100 to 300 mg/kg, ip after 0.5 hrs; format: functional; details: read-out: MED
Mus musculus [15] = test: Anticonvulsant activity in CD1 albino mouse assessed as protection against maximal electroshock-induced seizures at 100 to 300 mg/kg, ip after 4 hrs; format: functional; details: read-out: MED
Mus musculus [16] = test: Anticonvulsant activity in CD1 albino mouse assessed as protection against subcutaneous pentylenetetrazole-induced seizures at 100 to 300 mg/kg, ip after 0.5 hrs; format: functional; details: CD1, 0.5 h, read-out: MED
Method in brief: (§4)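 Male CD-1 mice (16-26 g), compounds ip in 0.5% methylcellulose/water at 30, 100 or 300 mg/kg, 3-4 per group. At 0.5 or 4 h, pentylenetetrazole 85 mg/kg was injected sc. Protection was absence of clonic convulsions (at least 5 s) over a 30 min observation. Minimum active dose recorded.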

Mus musculus [17] = test: Anticonvulsant activity in CD1 albino mouse assessed as protection against subcutaneous pentylenetetrazole-induced seizures at 300 mg/kg, ip after 4 hrs; format: functional, organism-based; method in brief: as §4
Mus musculus [18] = test: Neurotoxicity in CD1 albino mouse assessed as acute motor impairment at 100 to 300 mg/kg, ip after 0.5 hrs by rotarod test; format: toxicity, organism-based; details: in vivo; method in brief: as §1
Mus musculus [19] = test: Anticonvulsant activity in ip dosed CD1 albino mouse assessed as protection against 32 mA-current- for 3 secs induced seizure by 6Hz psychomotor seizure test; format: functional
Method in brief: (§5)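 6-Hz corneal stimulation at 32 mA (6 Hz, 3 s) in male CD-1 mice dosed ip. Groups of six received several doses until at least three points fell between 10 and 90% protection. […] PI = TD50/ED50 (rotarod).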

Mus musculus [20] = organism: Mus musculus; test: Protection index, ratio of TD50 for CD1 albino mouse to ED50 for protection against 32 mA-current- for 3 secs induced seizure in CD1 albino mouse by 6Hz psychomotor seizure test; method in brief: as §5
Mus musculus [21] = test: Antinociceptive activity in CD1 albino mouse assessed as reduction of formalin-induced licking response in neurogenic phase at 70.08 mg/kg, ip preincubated for 30 mins measured after 5 mins; format: functional; parameters: scale not given: the % may be the effect or the level left
Mus musculus [22] = test: Antinociceptive activity in CD1 albino mouse assessed as reduction of formalin-induced licking response in inflammatory phase at 70.08 mg/kg, ip preincubated for 30 mins measured after 15 to 20 mins; format: functional; parameters: scale not given: the % may be the effect or the level left
Mus musculus [23] = test: Antinociceptive activity in CD1 albino mouse assessed as reduction of formalin-induced licking response in inflammatory phase at 70.08 mg/kg, ip preincubated for 30 mins measured after 25 to 30 mins; format: functional; parameters: scale not given: the % may be the effect or the level left
Mus musculus [24] = test: Anticonvulsant activity in ip dosed CD1 albino mouse assessed as time to peak effect by 6Hz psychomotor seizure test; format: functional; method in brief: as §5
Mus musculus [25] = test: Anticonvulsant activity in CD1 albino mouse assessed as protection against subcutaneous pentylenetetrazole-induced seizures at 300 mg/kg, ip after 0.5 hrs; format: functional, organism-based; method in brief: as §4
Mus musculus [26] = test: Neurotoxicity in CD1 albino mouse assessed as acute motor impairment at 100 to 300 mg/kg, ip after 4 hrs by rotarod test; format: toxicity, organism-based; details: in vivo; method in brief: as §1
Mus musculus [27] = test: Antinociceptive activity in CD1 albino mouse assessed as reduction of formalin-induced licking response in neurogenic phase at 32.08 mg/kg, ip preincubated for 4 hrs measured after 5 mins; format: functional; parameters: scale not given: the % may be the effect or the level left
Mus musculus [28] = test: Antinociceptive activity in CD1 albino mouse assessed as reduction of formalin-induced licking response in inflammatory phase at 32.08 mg/kg, ip preincubated for 4 hrs measured after 15 to 20 mins; format: functional; parameters: scale not given: the % may be the effect or the level left
Mus musculus [29] = test: Antinociceptive activity in CD1 albino mouse assessed as reduction of formalin-induced licking response in inflammatory phase at 32.08 mg/kg, ip preincubated for 4 hrs measured after 25 to 30 mins; format: functional; parameters: scale not given: the % may be the effect or the level left
Mus musculus [30] = test: Local anesthetic activity in CD1 albino mouse assessed prolongation of time reaction at 1 % concentration after 20 secs by tail immersion test relative to vehicle control; format: functional; method in brief: as §3

Row | inhibition (Rattus norvegicus) | SMILES | Activity (Mus musculus [1]) | Activity (Mus musculus [2]) | Time (Mus musculus [3]) | ED50 (Mus musculus [4]) | TD50 [5] | Ratio TD50/ED50 (Mus musculus [6]) | Ratio TD50/ED50 (Mus musculus [7]) | Activity (Mus musculus [12]) | ED50 (Mus musculus [13]) | minimal effective dose (Mus musculus [14]) | minimal effective dose (Mus musculus [15]) | Activity (Mus musculus [17]) | Activity (Mus musculus [25]) | other results
1 | 28.5% | CC1CC(=O)N(CC(=O)N2CCN(c3cccc(Cl)c3)CC2)C1=O (centres undefined) | Non-toxic | Non-toxic | 1 h | 40.3 mg/kg | 323 mg/kg | 3.91 | 8 | 17% | 82.7 mg/kg | 100 mg/kg | 300 mg/kg | inactive | – | Activity (Mus musculus [8]): 67%; Activity (Mus musculus [9]): 98%; Activity (Mus musculus [10]): 100%; Activity (Mus musculus [11]): 96%; minimal effective dose (Mus musculus [16]): 100 mg/kg
2 | 63.5% | CCC1(C)CC(=O)N(CC(=O)N2CCN(c3cccc(C(F)(F)F)c3)CC2)C1=O (centres undefined) | – | Non-toxic | 0.5 h | – | 285 mg/kg | 4.06 | – | 46% | 70.1 mg/kg | 100 mg/kg | 100 mg/kg | inactive | inactive | MTC (Mus musculus [18]): 300 mg/kg; ED50 (Mus musculus [19]): 90.3 mg/kg; Ratio TD50/ED50 (Mus musculus [20]): 3.15; Activity (Mus musculus [21]): 40%; Activity (Mus musculus [22]): 100%; Activity (Mus musculus [23]): 99%; Time (Mus musculus [24]): 0.5 h
3 | 20.9% | CC1CC(=O)N(CC(=O)N2CCN(c3ccc(Cl)cc3)CC2)C1=O (centres undefined) | Non-toxic | – | 4 h | > 250 mg/kg | > 500 mg/kg | >15.59 | >2 | 124% | 32.1 mg/kg | 100 mg/kg | 30 mg/kg | inactive | inactive | MTC (Mus musculus [26]): 300 mg/kg; Activity (Mus musculus [27]): 76%; Activity (Mus musculus [28]): 91%; Activity (Mus musculus [29]): 86%; Activity (Mus musculus [30]): 26%
